Data set [1] concerns herpes simplex virus helicase. The settings on record: read-out: helicase-catalyzed ATP hydrolysis IC50, cited from earlier work.
The target of data set [2] is T1, DENV NS3h (Dengue virus type 2, UniProt Q91H74). Format: biochemical. The settings on record: read-out: DENV ATPase IC50; DENV NS3h-catalyzed ATP hydrolysis; 100 μM ATP, poly(U) RNA, pH 7.5.
The target in data set [3] is T2, HCV NS3h (Hepatitis C virus genotype 1b, UniProt Q9WMX2). Kind of data set: HCV NS3h-catalyzed ATP hydrolysis assay. Format: biochemical. The settings on record: read-out: HCV ATPase IC50. The method, boiled down:
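HCV NS3h (4 nM) in 25 mM Tris pH 7.5, 1.25 mM MgCl2, 100 μM ATP, 15 μM poly(U) RNA (as nucleotide), 33 μg/mL BSA, 0.07% Tween 20, 0.3 mM DTT, 0.6% DMSO. Started with MgCl2; 30 min at 23 °C. Released phosphate read at 620 nm with Biomol Green. Scaled to 6.7 μM ATA (100%) and DMSO (0%). IC50 from variable-slope nonlinear fit.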

The target in data set [4] is T2, HCV NS3h. As to the kind of experiment: HCV NS3h RNA unwinding assay. The settings on record: read-out: HCV RNA-helicase IC50, values without asterisk. The class given is biochemical.
For data set [5], the target named is T2, HCV NS3h. The settings on record: read-out: HCV DNA-helicase IC50; HCV NS3h DNA unwinding; ref Li et al.[36]; cited from earlier work.
The target in data set [6] is T1, DENV NS3h. Format: biochemical. The conditions noted are these: for IC50: read-out: DENV RNA-helicase IC50, DENV NS3h RNA unwinding, 100 nM DENV helicase.
Data set [7] deals with subgenomic DENV-2 replicon. As to the kind of experiment: DENV subgenomic replicon assay. (A replicon is a self-replicating genome or part of one, used to study replication in cells.)
The test system of data set [8] is West Nile virus (Kunjin subtype). Kind of data set: West Nile virus. The class given is cell-based. The settings on record: 50 μM compound, BHK cells, 72 h.

The source of these data is PMC4444071 (ACS infectious diseases, 2015).

Like-named read-outs stand apart in the source and are kept apart here.

T1 sequence (Q91H74 1646-2093 limits assumed): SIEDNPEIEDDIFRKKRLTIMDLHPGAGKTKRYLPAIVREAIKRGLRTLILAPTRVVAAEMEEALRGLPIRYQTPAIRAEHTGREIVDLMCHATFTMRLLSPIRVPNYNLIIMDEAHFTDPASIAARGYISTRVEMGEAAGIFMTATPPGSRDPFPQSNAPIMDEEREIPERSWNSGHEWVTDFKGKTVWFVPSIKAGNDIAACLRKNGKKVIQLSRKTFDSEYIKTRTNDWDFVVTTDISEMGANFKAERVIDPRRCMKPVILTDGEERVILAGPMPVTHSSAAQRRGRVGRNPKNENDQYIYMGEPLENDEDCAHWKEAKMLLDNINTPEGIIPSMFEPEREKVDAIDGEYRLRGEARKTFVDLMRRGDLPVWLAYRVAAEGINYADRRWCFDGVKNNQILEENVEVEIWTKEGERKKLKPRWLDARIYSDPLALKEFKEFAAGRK
T2 sequence (Q9WMX2 1192-1657): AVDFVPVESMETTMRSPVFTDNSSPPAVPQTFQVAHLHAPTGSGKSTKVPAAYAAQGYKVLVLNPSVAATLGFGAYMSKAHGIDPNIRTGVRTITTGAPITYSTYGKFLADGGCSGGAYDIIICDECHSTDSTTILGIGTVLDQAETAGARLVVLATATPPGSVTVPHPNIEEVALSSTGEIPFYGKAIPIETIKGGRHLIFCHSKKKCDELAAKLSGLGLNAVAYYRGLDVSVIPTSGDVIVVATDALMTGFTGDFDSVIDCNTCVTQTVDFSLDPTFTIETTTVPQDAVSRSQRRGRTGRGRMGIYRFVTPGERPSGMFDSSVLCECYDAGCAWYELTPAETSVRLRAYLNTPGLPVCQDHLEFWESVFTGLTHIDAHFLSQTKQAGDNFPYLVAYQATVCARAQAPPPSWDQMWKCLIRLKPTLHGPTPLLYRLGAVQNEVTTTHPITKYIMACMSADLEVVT

Consider `Cc1nc(N(C)C(=O)Cc2ccc(-c3ccccn3)cc2)sc1S(N)(=O)=O` [BAY 57-1293], for which the IC50 in data set [1] (purified HSV helicase) is 0.03 µM.

Consider `Cc1cccc(C)c1N(CC(=O)Nc1ccc(-c2ncon2)cc1)C(=O)C1CCS(=O)(=O)CC1` [amenamevir], for which the IC50 in data set [1] (HSV helicase) is 0.078 µM.

Take `Cc1ccc2nc(-c3ccc4nc(-c5ccc(NC(=O)c6ccccc6)cc5)sc4c3)sc2c1S(=O)(=O)O` [compound 1]: the IC50 at DENV NS3h [2] is 5.3 ± 1.2 µM; at HCV NS3h [3], 69 ± 6 µM; at HCV NS3h [4], 8.5 ± 2 µM; at HCV NS3h [5], 11 ± 1.5 µM.

For `Cc1ccc2nc(-c3ccc4nc(-c5ccc(NC(=O)c6ccc(N)cc6)cc5)sc4c3)sc2c1S(=O)(=O)O` [compound 2], the IC50 at DENV NS3h [2] was 2.8 ± 0.6 µM; on DENV NS3h [6] it was 7.6 ± 1.6 µM; on HCV NS3h [3], 58 ± 10 µM; on HCV NS3h [5], 10 ± 2.4 µM.

For `Cc1ccc2nc(-c3ccc4nc(-c5ccc(NC(=O)c6ccc(F)cc6)cc5)sc4c3)sc2c1S(=O)(=O)O` [compound 3], the half-inhibitory concentration (IC50) on DENV NS3h [2] was 3 ± 0.4 µM; on DENV NS3h [6] it was 6.6 ± 0.9 µM; at HCV NS3h [3] it was 32 ± 7 µM; on HCV NS3h [5] it was 5.2 ± 0.6 µM.

With `COc1ccc(C(=O)Nc2ccc(-c3nc4ccc(-c5nc6ccc(C)c(S(=O)(=O)O)c6s5)cc4s3)cc2)cc1` [compound 4], the results for the 50% inhibitory concentration (IC50) at DENV NS3h [2], at HCV NS3h [3] and at HCV NS3h [5] were 3 ± 0.5 µM, 115 ± 14 µM and 10 ± 2.6 µM, respectively.

For the molecule `COC(=O)c1ccc(C(=O)Nc2ccc(-c3nc4ccc(-c5nc6ccc(C)c(S(=O)(=O)O)c6s5)cc4s3)cc2)cc1.N` [compound 5], the IC50 is 0.4 ± 0.1 µM on DENV NS3h [2], 7.9 ± 2.5 µM at DENV NS3h [6], > 200 µM on HCV NS3h [3] and 9.7 ± 4.6 µM on HCV NS3h [5]. Besides, the “times more compound needed to inhibit RNA unwinding than ATP hydrolysis” value at DENV NS3h [6] (DENV NS3h, unwinding vs ATPase) was “About 20 times”.

Consider `Cc1ccc2nc(-c3ccc4nc(-c5ccc(NC(=O)c6ccc(Cl)cc6)cc5)sc4c3)sc2c1S(=O)(=O)O` [compound 6], for which the IC50 at DENV NS3h [2] was 1.4 ± 0.2 µM; at DENV NS3h [6], 5.6 ± 1.2 µM; at HCV NS3h [3] it was 53 ± 4 µM; at HCV NS3h [4], 3.3 ± 1 µM; on HCV NS3h [5], 3.4 ± 0.3 µM.

For `Cc1ccc(C(=O)Nc2ccc(-c3nc4ccc(-c5nc6ccc(C)c(S(=O)(=O)O)c6s5)cc4s3)cc2)cc1` [compound 7], the IC50 at DENV NS3h [2] was 1.1 ± 0.2 µM; at DENV NS3h [6], 4.3 ± 1.9 µM; at HCV NS3h [3] it was 61 ± 1 µM; on HCV NS3h [4], 3.9 ± 1 µM; on HCV NS3h [5], 3.3 ± 0.3 µM.

Consider `Cc1ccc2nc(-c3ccc4nc(-c5ccc(NC(=O)c6ccc(C(F)(F)F)cc6)cc5)sc4c3)sc2c1S(=O)(=O)O` [compound 8], for which the IC50 is 1.2 ± 0.2 µM at DENV NS3h [2]; 5.2 ± 0.6 µM at DENV NS3h [6]; 111 ± 60 µM at HCV NS3h [3]; 2.8 ± 2 µM at HCV NS3h [4]; 1.8 ± 0.4 µM at HCV NS3h [5].

In the case of `Cc1ccc2nc(-c3ccc4nc(-c5ccc(NC(=O)c6ccc(C(C)(C)C)cc6)cc5)sc4c3)sc2c1S(=O)(=O)O` [compound 9], the half-inhibitory concentration (IC50) is 4 ± 0.5 µM at DENV NS3h [2], 10 ± 3.4 µM on DENV NS3h [6], > 200 µM on HCV NS3h [3] and 8.2 ± 1 µM on HCV NS3h [5].

On to `Cc1ccc2nc(-c3ccc4nc(-c5ccc(NC(=O)c6ccc(N(C)C)cc6)cc5)sc4c3)sc2c1S(=O)(=O)O` [compound 10], for which the IC50 at DENV NS3h [2] was 3.4 ± 0.3 µM; at HCV NS3h [3], > 200 µM; at HCV NS3h [4] it was 8.6 ± 2 µM; at HCV NS3h [5] it was 11 ± 6.7 µM.

For the molecule `Cc1ccc2nc(-c3ccc4nc(-c5ccc(NC(=O)c6ccc(Br)cc6)cc5)sc4c3)sc2c1S(=O)(=O)O` [compound 11], the half-maximal inhibitory concentration (IC50) on DENV NS3h [2] was 1.1 ± 0.1 µM; at DENV NS3h [6], 5 ± 1.2 µM; on HCV NS3h [3], 21 ± 6 µM; at HCV NS3h [5], 5.2 ± 4 µM.

Turning to `Cc1ccc2nc(-c3ccc4nc(-c5ccc(NC(=O)c6ccc(NC(=O)OCC7c8ccccc8-c8ccccc87)cc6)cc5)sc4c3)sc2c1S(=O)(=O)O` [compound 12], the IC50 is 1.3 ± 0.3 µM at DENV NS3h [2]; 3.5 ± 1.7 µM on DENV NS3h [6]; 39 ± 31 µM at HCV NS3h [3]; 2.8 ± 1 µM at HCV NS3h [4]; 5.4 ± 1 µM on HCV NS3h [5].

With `Cc1ccc2nc(-c3ccc4nc(-c5ccc(NC(=O)c6cccc(Cl)c6)cc5)sc4c3)sc2c1S(=O)(=O)O` [compound 13], the IC50 at DENV NS3h [2] is 4 ± 0.8 µM; on DENV NS3h [6], 5.1 ± 0.9 µM; on HCV NS3h [3] it was 24 ± 5 µM; at HCV NS3h [4], 5.9 ± 2 µM; at HCV NS3h [5], 2.6 ± 1 µM.

Consider `Cc1ccc2nc(-c3ccc4nc(-c5ccc(NC(=O)c6ccc(Cl)c(Cl)c6)cc5)sc4c3)sc2c1S(=O)(=O)O` [compound 14], for which the IC50 at DENV NS3h [2] was 2.7 ± 0.2 µM; on DENV NS3h [6] it was 3.6 ± 0.9 µM; at HCV NS3h [3] it was 53 ± 3 µM; on HCV NS3h [5], 3.7 ± 1 µM.

`Cc1ccc2nc(-c3ccc4nc(-c5ccc(NC(=O)c6ccccc6C(F)(F)F)cc5)sc4c3)sc2c1S(=O)(=O)O` [compound 15]: the IC50 at DENV NS3h [2] is 5.4 ± 0.8 µM; at HCV NS3h [3] it was 71 ± 23 µM; on HCV NS3h [4], 22.8 ± 5 µM; on HCV NS3h [5], 14 ± 1 µM.

Regarding `Cc1ccc2nc(-c3ccc4nc(-c5ccc(NC(=O)c6cccc(C(F)(F)F)c6)cc5)sc4c3)sc2c1S(=O)(=O)O` [compound 16], the IC50 on DENV NS3h [2] is 9.7 ± 3.1 µM; on HCV NS3h [3], > 200 µM; at HCV NS3h [4] it was 22.4 ± 8 µM; on HCV NS3h [5], 20 ± 12 µM.

`Cc1ccc2nc(-c3ccc4nc(-c5ccc(NC(=O)c6c(F)cccc6C(F)(F)F)cc5)sc4c3)sc2c1S(=O)(=O)O` [compound 17]: the IC50 was 93 ± 16 µM at HCV NS3h [3], 32.5 ± 7 µM on HCV NS3h [4] and 17 ± 6 µM on HCV NS3h [5].

Consider `Cc1ccc2nc(-c3ccc4nc(-c5ccc(NC(=O)c6cccc(C(F)(F)F)c6F)cc5)sc4c3)sc2c1S(=O)(=O)O` [compound 18], for which the IC50 on DENV NS3h [2] was 4.3 ± 0.3 µM; on HCV NS3h [3] it was 42 ± 14 µM; on HCV NS3h [5], 9.2 ± 3 µM.

As to `Cc1ccc2nc(-c3ccc4nc(-c5ccc(NC(=O)c6ccc(C(F)(F)F)c(F)c6)cc5)sc4c3)sc2c1S(=O)(=O)O` [compound 19], the IC50 is 3.5 ± 1.1 µM at DENV NS3h [2], 55 ± 42 µM on HCV NS3h [3], 5.4 ± 2 µM on HCV NS3h [4] and 17 ± 7 µM on HCV NS3h [5].

Turning to `Cc1ccc2nc(-c3ccc4nc(-c5ccc(NC(=O)c6cc(C(F)(F)F)cc(C(F)(F)F)c6)cc5)sc4c3)sc2c1S(=O)(=O)O.N` [compound 20], the IC50 on DENV NS3h [2] was 63 ± 20 µM; at DENV NS3h [6], 7.7 ± 1.8 µM; on HCV NS3h [3], > 200 µM. Further, the “times less compound needed to inhibit RNA unwinding than ATP hydrolysis” value at DENV NS3h [6] (DENV NS3h, unwinding vs ATPase) is given as “about 8 times”.

`Cc1ccc2nc(-c3ccc4nc(-c5ccc(NC(=O)c6cc(C(F)(F)F)ccc6F)cc5)sc4c3)sc2c1S(=O)(=O)O` [compound 21]: the half-maximal inhibitory concentration (IC50) at DENV NS3h [2] was 3.8 ± 0.2 µM; at DENV NS3h [6] it was 5.4 ± 1.3 µM; on HCV NS3h [3], 16 ± 2 µM; on HCV NS3h [4], 7.5 ± 2 µM; on HCV NS3h [5], 6.4 ± 2 µM.

Turning to `Cc1ccc2nc(-c3ccc4nc(-c5ccc(NC(=O)c6cc(F)ccc6C(F)(F)F)cc5)sc4c3)sc2c1S(=O)(=O)O` [compound 22], the values for the IC50 on DENV NS3h [2], at HCV NS3h [3] and on HCV NS3h [5] were 7.2 ± 0.8 µM, 65 ± 10 µM and 19 ± 15 µM, respectively.

For `Cc1ccc2nc(-c3ccc4nc(-c5ccc(NC(=O)c6cc(F)cc(C(F)(F)F)c6)cc5)sc4c3)sc2c1S(=O)(=O)O` [compound 23], the 50% inhibitory concentration (IC50) on DENV NS3h [2] is 11 ± 5.7 µM; on HCV NS3h [3], > 200 µM; on HCV NS3h [4] it was 9.8 ± 3 µM; at HCV NS3h [5], 28 ± 7 µM.

Take `Cc1ccc2nc(-c3ccc4nc(-c5ccc(NC(=O)c6ccc7nc(-c8ccc(N)cc8)sc7c6)cc5)sc4c3)sc2c1S(=O)(=O)O.N` [compound 24]: the IC50 was 0.5 ± 0.1 µM on DENV NS3h [2], 1.5 ± 0.2 µM at DENV NS3h [6] and 2 ± 0.7 µM at HCV NS3h [4]. The “TI (CC50/replicon EC50)” value in data set [7] (BHK cell viability CC50 / replicon EC50) stood at 17. The “inhibition of DENV replicon (in words)” value in data set [7] (concentration-response) is given as “reduced replication of a subgenomic DENV replicon in cells in a concentration-dependent manner”. Further, the “inhibition of replicon content in concentration-response assays” value in data set [7] (eight-point two-fold dilution series starting at 100 μM) is reported as “more than 90%”. In data set [7] (read-out: replicon EC50, BHK cell DENV replicon content, 72 h), the EC50 was 7.1 ± 3 µM.

As to `Cc1cc(N2C(=O)C(O)=C(C(=O)c3ccc(C)o3)C2c2cc(Cl)cc(Cl)c2)no1` (stereo not drawn) [compound 25], the “effect on West Nile virus plaque-forming units (in words)” value in data set [8] is “lowering plaque-forming units (pfu) to the greatest extent”.

One may read the IC50 as the concentration at which inhibition is half-maximal. What is called EC50 is the concentration giving half of the maximal effect.
